According to ChEMBL document CHEMBL3596166, “Bisabolane-Type Sesquiterpenoids from the Whole Plant of Parasenecio rubescens” (J Nat Prod, 2015):

What was measured:
Staphylococcus aureus = assay: Antibacterial activity against Staphylococcus aureus assessed as growth inhibition at 200 ug/ml after 24 hrs by paper disk diffusion method; assay type: functional; conditions: read-out: DIZ
Procedure, shortened: (§1)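 Paper disk diffusion. About 0.1 mL of sample at 200 μg/mL applied to a 6 mm paper disk, air-dried, then placed on the inoculated culture dish and incubated 24 h at 37 °C. Read-out is inhibitory zone diameter (IZD). Penicillin G disks served as control for S. aureus and streptomycin disks for E. coli. Run in duplicate.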

Escherichia coli = assay: Antibacterial activity against Escherichia coli assessed as growth inhibition at 200 ug/ml after 24 hrs by paper disk diffusion method; assay type: functional; conditions: read-out: DIZ; procedure, shortened: as §1
B16 = assay: Cytotoxicity against mouse B16 cells assessed as inhibition of cell viability after 24 hrs by MTT assay; assay type: functional, cell-based; conditions: B16, 24 h
HepG2 = assay: Cytotoxicity against human HepG2 cells assessed as inhibition of cell viability after 24 hrs by MTT assay; assay type: functional, cell-based; conditions: HepG2, 24 h
MCF7 = assay: Cytotoxicity against human MCF7 cells assessed as inhibition of cell viability after 24 hrs by MTT assay; assay type: functional, cell-based; conditions: MCF7, 24 h

SMILES | zone of inhibition at 200 µg/mL (Staphylococcus aureus) [mm] | zone of inhibition at 200 µg/mL (Escherichia coli) [mm] | IC50 (B16) [µM] | IC50 (HepG2) [µM] | IC50 (MCF7) [µM]
C=C(C)C(O)CC(OC(=O)/C(C)=C\C)C(=C)[C@H]1[C@H](O)[C@H](OC(=O)/C(C)=C\C)[C@@](C)(O)[C@H](O)[C@@H]1OC(=O)/C=C(\C)CC (some centres not stated) | 9 | 8 | 39.7 | 71.5 | 78.9
C=C(C(CC(O)C(C)(C)O)OC(=O)/C(C)=C\C)[C@H]1[C@H](OC(=O)/C(C)=C\C)[C@H]2O[C@@]2(C)[C@@H](OC(=O)/C(C)=C\C)[C@H]1OC(C)=O (some centres not stated) |  |  | 42.5 | 40.8 | 79.4
COc1cccc2c1C(=O)c1c(O)c3c(c(O)c1C2=O)C[C@@](O)(C(=O)CO)C[C@@H]3O[C@H]1C[C@H](N)[C@H](O)[C@H](C)O1 [DOXORUBICIN] |  |  | 17.7 | 23.2 | 
C=C(C1CC(O)C(C)(C)O1)[C@H]1[C@H](OC(=O)/C(C)=C\C)[C@H]2O[C@@]2(C)[C@@H](OC(C)=O)[C@H]1OC(C)=O (some centres not stated) | 8 | 8 |  |  | 
C=C(C(CC(O)C(C)(C)OC)OC(=O)/C(C)=C\C)[C@H]1[C@H](OC(=O)/C(C)=C\C)[C@H]2O[C@@]2(C)[C@@H](OC(=O)/C(C)=C\C)[C@H]1OC(C)=O (some centres not stated) |  |  | 49.6 | 96.6 | 56.2
CN[C@@H]1[C@H](O[C@H]2[C@H](O[C@H]3[C@H](O)[C@@H](O)[C@H](N=C(N)N)[C@@H](O)[C@@H]3N=C(N)N)O[C@@H](C)[C@]2(O)C=O)O[C@@H](CO)[C@H](O)[C@H]1O [STREPTOMYCIN] |  | 18 |  |  | 
CC1(C)S[C@@H]2[C@H](NC(=O)Cc3ccccc3)C(=O)N2[C@H]1C(=O)O [PENICILLIN G] | 25 |  |  |  | 
